TRPC4 act – activators of mouse TRPC4 channel, primary screen, Fluo4 calcium, HEK293 TRPC4beta/mu-opioid cells. AID 2237, 2010. actives 0.49% (n = 310,000). Fluo4 calcium fluorescence; hits give high values. B-score at 10 µM. Short transient receptor potential channel 4 (Mus musculus), Q9QUQ5;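 active = B-score above 5 SD of library B-scores, and initial fluorescence ratio not above library mean plus 5 SD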;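 note: positive B-score marks a calcium rise read as TRPC4 activation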
Target sequence (Q9QUQ5 whole entry, looked up): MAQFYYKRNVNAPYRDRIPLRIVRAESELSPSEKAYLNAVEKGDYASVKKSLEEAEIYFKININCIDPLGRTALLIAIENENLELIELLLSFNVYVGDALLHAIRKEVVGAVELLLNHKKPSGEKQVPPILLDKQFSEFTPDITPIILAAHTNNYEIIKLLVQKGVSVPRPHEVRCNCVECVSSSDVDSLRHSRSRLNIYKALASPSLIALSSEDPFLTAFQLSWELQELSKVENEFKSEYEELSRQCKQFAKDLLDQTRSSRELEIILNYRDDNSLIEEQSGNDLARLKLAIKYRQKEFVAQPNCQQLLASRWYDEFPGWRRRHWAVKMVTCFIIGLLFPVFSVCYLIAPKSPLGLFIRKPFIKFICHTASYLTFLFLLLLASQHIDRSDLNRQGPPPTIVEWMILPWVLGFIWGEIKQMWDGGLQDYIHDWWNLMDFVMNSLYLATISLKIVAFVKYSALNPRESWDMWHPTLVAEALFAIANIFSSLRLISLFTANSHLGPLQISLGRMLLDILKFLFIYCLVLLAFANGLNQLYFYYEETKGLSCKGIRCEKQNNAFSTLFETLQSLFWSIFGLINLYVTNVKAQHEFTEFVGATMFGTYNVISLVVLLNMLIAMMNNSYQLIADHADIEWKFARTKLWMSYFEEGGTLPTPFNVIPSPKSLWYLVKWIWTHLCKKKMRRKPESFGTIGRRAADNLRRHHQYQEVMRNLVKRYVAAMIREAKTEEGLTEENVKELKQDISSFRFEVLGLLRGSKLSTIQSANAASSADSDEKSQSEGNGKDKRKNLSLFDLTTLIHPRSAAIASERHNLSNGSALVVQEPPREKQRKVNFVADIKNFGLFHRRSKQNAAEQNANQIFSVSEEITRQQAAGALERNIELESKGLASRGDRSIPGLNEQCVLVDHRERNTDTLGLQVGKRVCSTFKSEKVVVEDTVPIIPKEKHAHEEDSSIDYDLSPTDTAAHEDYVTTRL
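Test system: HEK293 cells stably co-expressing mouse TRPC4beta and mu-opioid receptor | Schedule: Fluo4 dye loading 45 min at room temperature, 110 s recording | Measured by: Kinetic Fluo4 calcium fluorescence, 5 s baseline at 1 Hz | Evaluation: B score of integrated ratio | Controls: Buffer (low) and maximal DAMGO (high)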
TRPC6 inhibitor – mouse TRPC6 channel inhibitors, primary screen, cell-based, HEK293, membrane potential dye. Short transient receptor potential channel 6 (Mus musculus), Q61143. B-score at 10 µM. AID 2553, 2010. ACh-evoked depolarization; hits give low values. actives 1.1% (n = 310,000);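 active = B-score under library mean minus 3 SD, initial fluorescence not abnormally high, positive integrated signal ratio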;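 note: B-score derived from integrated fluorescence ratio over the kinetic read; more negative B-score means stronger inhibition of depolarization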
TRPC4 inh – inhibitors of mouse TRPC4 channel, primary screen, Fluo4 calcium, HEK293 TRPC4beta/mu-opioid cells; DAMGO-evoked Fluo4 calcium flux; hits give low values; B-score at 10 µM; Short transient receptor potential channel 4 (Mus musculus), Q9QUQ5; actives 0.39% (n = 300,000);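 active = B-score over 3 SD under the library average, no early fluorescence shift, positive overall ratio signal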
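Assay system: HEK293 cells with stable TRPC4beta plus mu-opioid receptor expression. Dosing: single dose. Measured by: Fluo4 Ca2+ flux fluorescence. Also added: DAMGO in two steps, submaximal then maximal. Read-out: B score from integrated Fluo4 fluorescence ratio.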
TRPC6 act – mouse TRPC6 channel activators, primary screen, cell-based, HEK293, membrane potential dye; Short transient receptor potential channel 6 (Mus musculus), Q61143; HEK293-TRPC6 membrane potential dye fluorescence; hits give high values; B-score at 10 µM; actives 0.13% (n = 310,000); AID 2550, 2010;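 active = B-score of the integrated fluorescence ratio above library mean plus 3 SD, and starting fluorescence ratio within library mean plus 5 SD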;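 note: higher score means more depolarization so channel activation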
TRPC4 potent – positive allosteric modulators of TRPC4, primary screen, cell-based, mouse TRPC4beta, HEK293 mu-opioid, Fluo-4 calcium. Short transient receptor potential channel 4 (Mus musculus), Q9QUQ5. B-score at 10 µM. DAMGO EC20, Fluo-4 Ca2+ flux; hits give high values. actives 0.42% (n = 310,000);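 active = B-score of calcium response area above 5 SD of library B-scores, with initial fluorescence ratio within 5 SD of library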
Hits are given with their value; – = inactive; · = not tested or not shown. An excerpt weighted towards active compounds, which were near 2.3% of everything screened.

SMILES	TRPC4 act	TRPC6 inhibitor	TRPC4 inh	TRPC6 act	TRPC4 potent
Cc1ccccc1OCCCCc1c(C)n[nH]c1C	–	–	-6	–	–
COc1cccc(-c2nn(C)c3sc(C(=O)NCCCN(C)Cc4ccccc4)cc23)c1	57	–	–	–	–
Cc1ccc(CNC(=O)CSc2nnc(CNC(=O)c3ccccc3)o2)cc1	–	–	–	–	–
CCOc1cc(CNCCCN2CCOCC2)cc(Cl)c1OCC(=O)NC(C)(C)C	–	–	–	–	–
Cc1ccc(-n2c3nc(=O)[nH]c(=O)c-3cc3cc([N+](=O)[O-])ccc32)cc1C	–	–	–	–	10
Clc1cccc(OCCCN2CCCC2)c1Cl	–	–	–	–	–
Cc1ccc(CN2CCNC(=O)C2CC(=O)N(C)C2CCOCC2)cc1 (stereo unspecified)	–	–	–	–	–
CCN1CCN(c2ccc(S(=O)(=O)N3CCCCC3)cc2NC(=O)COc2ccc(F)cc2Cl)CC1	–	–	–	–	12
Cc1ccc(-n2ncc3c(=O)n(CC(=O)N(C(C)C)C(C)C)cnc32)cc1	–	–	–	–	–
CCCCC(CC)C(=O)Nc1cc(C(=O)NCCC)ccc1N1CCC2(CC1)CC(c1cccc(Br)c1)=NO2 (stereo unspecified)	–	–	–	–	–
Cc1cc(Cl)cc(C)c1OCCCCn1ccnc1	106	–	–	–	–
OCC1(CCc2ccccc2)CCN(Cc2cc(Cl)ccc2O)CC1	–	–	-7	–	–
COc1ccccc1-c1cc(C(=O)N2CCN(c3ccccc3OC)CC2)no1	–	–	-6	–	–
CC(=O)c1ccc(N2CCN(C(=O)/C=C/c3ccc(S(=O)(=O)NCc4ccco4)cc3)CC2)cc1	–	–	–	–	12
CCCCN(C)CCNC(=O)c1cc2cc3ccc(OC)cc3nc2o1	–	–	–	–	12
CCOc1ccc(CCNC(=O)COC(=O)c2nccnc2N)cc1OCC	–	–	–	–	–
C1CCN(c2nc(N3CCCC3)nc(N3CCNCC3)n2)C1	–	–	–	–	16
O=C(NCC1CCCO1)c1ccc2c(c1)C(=O)N(c1cccc([N+](=O)[O-])c1)C2=O (stereo unspecified)	–	–	–	–	–
N/C(=N\OC(=O)COc1ccc2ccccc2c1Br)c1ccncc1	–	-5	–	–	–
COc1ccc(NC2CCCN(C(=O)c3ccc4[nH]c(C)c(C)c4c3)C2)cc1OC (stereo unspecified)	–	–	–	–	–
Nc1nc(N2CCCCC2)nc(N2CCCCC2)n1	–	–	–	–	–
Cc1c(CCOC(=O)c2cccc([N+](=O)[O-])c2)sc[n+]1CC(=O)c1ccccc1	–	–	-6	–	–
CCOc1cc(CNCCCN2CCOCC2)cc(Br)c1OCC(=O)Nc1cccc(C(F)(F)F)c1	–	–	-6	–	–
Cc1ccc(C)c(-n2cc(CN3CCCN(C=O)CC3)c(-c3ccccc3)n2)c1	72	–	–	–	–
COc1ccc(C(=O)Nc2ccccc2C(=O)N/N=C/c2ccccn2)cc1OC	–	–	–	–	–
SMILES	TRPC4 act	TRPC6 inhibitor	TRPC4 inh	TRPC6 act	TRPC4 potent
Cc1ccc(N/C(N)=N/c2nc3c(c(=O)[nH]2)CCCC3)c(C)c1	–	–	–	–	–
CCOC(=O)c1c(C)[nH]c(C(=O)OCC(=O)Nc2sccc2C(N)=O)c1C	–	–	–	–	–
COc1ccc(NC2=Nc3cccc4cccc2c34)cc1OC	–	–	–	–	–
CN(CC(=O)Nc1ccc(F)cc1)C(=O)COC(=O)C1CCN(c2ccc(C(F)(F)F)cn2)CC1	–	–	-5	–	–
CCOc1ccccc1C(=O)NCCc1cnc[nH]1	–	–	–	–	17
COCCNc1c2c(nc3c(-c4ccccc4)c(C)nn13)CCCC2	–	–	–	–	–
COc1ccc(Cl)cc1NC(=O)CNCC(c1ccccc1)N(C)C (stereo unspecified)	49	–	-7	–	–
CCOc1ccc(-n2ccnc(SCC(=O)Nc3cccc(OC)c3)c2=O)cc1	–	–	–	–	–
CCN1CC(CN(C)Cc2cn(-c3cccc(C)c3)nc2-c2cccc(F)c2)CC1=O (stereo unspecified)	73	–	–	–	–
O=C(COc1ccc(S(=O)(=O)N2CCCC2)cc1Cl)N1CCN(c2ccccc2)CC1	–	–	–	–	10
